# Results reported in article PMC6850587 (Neurogastroenterology and Motility, 2019).
# How the values were obtained:
# [1] = biological target: T1, rat recombinant μ-opioid receptor (Rattus norvegicus, UniProt P33535); assay: radioligand displacement, [3H]-DAMGO; format: binding
# [2] = biological target: T2, recombinant human δ-opioid receptor (Homo sapiens, UniProt P41143); assay: […]-GTPγS binding functional assay; format: biochemical
# [3] = biological target: T3, rat recombinant δ-opioid receptor (Rattus norvegicus, UniProt P33533); assay: […]-GTPγS binding functional assay; format: biochemical
# [4] = biological target: T4, rat recombinant κ-opioid receptor (Rattus norvegicus, UniProt P34975); assay: […]-GTPγS binding functional assay; format: biochemical; conditions: antagonist mode, against agonist
# [5] = biological target: T3, rat recombinant δ-opioid receptor; assay: […]-GTPγS binding functional assay; format: biochemical; conditions: antagonist mode, against agonist
# [6] = biological target: T1, rat recombinant μ-opioid receptor; assay: […]-GTPγS binding functional assay; format: biochemical; conditions: antagonist mode, against agonist
# [7] = biological target: T5, recombinant human μ-opioid receptor (Homo sapiens, UniProt P35372); assay: radioligand displacement, [3H]-DAMGO; format: binding
# [8] = biological target: T2, recombinant human δ-opioid receptor; assay: […]-GTPγS binding functional assay; format: biochemical; conditions: antagonist mode, against agonist
# [9] = biological target: T6, recombinant human κ-opioid receptor (Homo sapiens, UniProt P41145); assay: radioligand displacement, [3H]-U-69, […]; format: binding
# [10] = biological target: T5, recombinant human μ-opioid receptor; assay: […]-GTPγS binding functional assay; format: biochemical
# [11] = biological target: T5, recombinant human μ-opioid receptor; assay: […]-GTPγS binding functional assay; format: biochemical; conditions: antagonist mode, against agonist
# [12] = biological target: T4, rat recombinant κ-opioid receptor; assay: […]-GTPγS binding functional assay; format: biochemical
# [13] = biological target: T6, recombinant human κ-opioid receptor; assay: […]-GTPγS binding functional assay; format: biochemical; conditions: antagonist mode, against agonist
# [14] = biological target: T4, rat recombinant κ-opioid receptor; assay: […]-GTPγS binding functional assay; format: biochemical; remark: listed apart in the source
# [15] = biological target: T6, recombinant human κ-opioid receptor; assay: […]-GTPγS binding functional assay; format: biochemical
# [16] = biological target: T1, rat recombinant μ-opioid receptor; assay: […]-GTPγS binding functional assay; format: biochemical
# [17] = biological target: T3, rat recombinant δ-opioid receptor; assay: radioligand displacement, [3H]-DADLE; format: binding
# Method in brief: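 δ-Opioid receptor sites labelled with [³H]-DADLE and displaced by test compound. The IC₅₀ is the concentration inhibiting 50% of specific binding. Ki = IC₅₀/(1 + L/Kd), where L is the radioligand concentration and the radioligand Kd comes from Scatchard plot analysis. Duplicate measurements in two or three independent experiments; data where fitting failed were excluded.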
# [18] = biological target: T2, recombinant human δ-opioid receptor; assay: radioligand displacement, [3H]-DADLE; format: binding
# T2 sequence (P41143 whole entry): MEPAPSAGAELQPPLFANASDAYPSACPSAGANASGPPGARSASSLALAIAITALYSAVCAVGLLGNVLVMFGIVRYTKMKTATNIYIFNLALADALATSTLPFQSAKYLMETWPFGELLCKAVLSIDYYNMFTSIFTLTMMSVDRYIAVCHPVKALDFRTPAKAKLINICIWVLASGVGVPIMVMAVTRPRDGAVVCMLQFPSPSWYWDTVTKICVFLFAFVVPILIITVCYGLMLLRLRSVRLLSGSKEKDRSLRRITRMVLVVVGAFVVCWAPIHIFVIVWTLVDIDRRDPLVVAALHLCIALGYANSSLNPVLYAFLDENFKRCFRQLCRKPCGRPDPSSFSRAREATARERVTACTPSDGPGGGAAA
# T5 sequence (P35372 whole entry): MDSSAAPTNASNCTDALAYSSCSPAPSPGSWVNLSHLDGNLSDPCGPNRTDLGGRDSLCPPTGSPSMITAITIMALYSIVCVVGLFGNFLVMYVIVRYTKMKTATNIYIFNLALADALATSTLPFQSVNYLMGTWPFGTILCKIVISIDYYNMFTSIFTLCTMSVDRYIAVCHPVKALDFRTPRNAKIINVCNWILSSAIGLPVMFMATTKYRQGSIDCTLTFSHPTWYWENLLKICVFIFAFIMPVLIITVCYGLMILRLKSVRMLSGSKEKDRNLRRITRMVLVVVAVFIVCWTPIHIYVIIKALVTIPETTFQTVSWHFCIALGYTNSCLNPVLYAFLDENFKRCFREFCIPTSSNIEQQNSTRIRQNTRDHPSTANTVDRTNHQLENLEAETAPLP
# T4 sequence (P34975 whole entry): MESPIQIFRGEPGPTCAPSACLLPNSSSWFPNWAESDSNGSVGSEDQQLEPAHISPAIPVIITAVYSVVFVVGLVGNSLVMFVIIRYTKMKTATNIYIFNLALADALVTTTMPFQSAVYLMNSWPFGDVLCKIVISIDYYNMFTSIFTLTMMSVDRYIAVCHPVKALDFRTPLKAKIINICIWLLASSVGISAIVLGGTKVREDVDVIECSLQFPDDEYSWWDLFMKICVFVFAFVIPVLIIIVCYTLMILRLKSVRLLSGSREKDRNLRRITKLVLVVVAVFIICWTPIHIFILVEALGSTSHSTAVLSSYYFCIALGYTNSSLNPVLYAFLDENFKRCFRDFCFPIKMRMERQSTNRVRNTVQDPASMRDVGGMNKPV
# T3 sequence (P33533 whole entry): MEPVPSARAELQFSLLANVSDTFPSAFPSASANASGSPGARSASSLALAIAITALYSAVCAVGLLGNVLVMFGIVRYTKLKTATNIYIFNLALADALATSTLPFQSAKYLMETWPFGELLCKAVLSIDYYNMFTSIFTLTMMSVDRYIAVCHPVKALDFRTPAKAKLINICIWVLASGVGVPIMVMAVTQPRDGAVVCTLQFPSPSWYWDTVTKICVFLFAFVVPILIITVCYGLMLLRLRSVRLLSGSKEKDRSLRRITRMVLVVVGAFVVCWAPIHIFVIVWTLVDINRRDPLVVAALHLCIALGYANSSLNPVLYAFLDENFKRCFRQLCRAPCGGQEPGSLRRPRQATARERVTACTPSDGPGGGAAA
# T1 sequence (P33535 whole entry): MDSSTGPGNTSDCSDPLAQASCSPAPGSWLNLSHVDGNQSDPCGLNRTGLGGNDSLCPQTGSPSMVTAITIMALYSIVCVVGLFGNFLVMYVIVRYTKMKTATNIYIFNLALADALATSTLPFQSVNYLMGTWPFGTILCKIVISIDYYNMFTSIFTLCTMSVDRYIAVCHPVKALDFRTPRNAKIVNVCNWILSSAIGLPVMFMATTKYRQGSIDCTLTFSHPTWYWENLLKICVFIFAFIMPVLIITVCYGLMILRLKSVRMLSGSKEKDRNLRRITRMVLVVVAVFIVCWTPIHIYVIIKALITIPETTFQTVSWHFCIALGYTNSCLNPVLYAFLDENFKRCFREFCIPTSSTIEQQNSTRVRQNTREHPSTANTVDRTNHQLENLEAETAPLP
# T6 sequence (P41145 whole entry): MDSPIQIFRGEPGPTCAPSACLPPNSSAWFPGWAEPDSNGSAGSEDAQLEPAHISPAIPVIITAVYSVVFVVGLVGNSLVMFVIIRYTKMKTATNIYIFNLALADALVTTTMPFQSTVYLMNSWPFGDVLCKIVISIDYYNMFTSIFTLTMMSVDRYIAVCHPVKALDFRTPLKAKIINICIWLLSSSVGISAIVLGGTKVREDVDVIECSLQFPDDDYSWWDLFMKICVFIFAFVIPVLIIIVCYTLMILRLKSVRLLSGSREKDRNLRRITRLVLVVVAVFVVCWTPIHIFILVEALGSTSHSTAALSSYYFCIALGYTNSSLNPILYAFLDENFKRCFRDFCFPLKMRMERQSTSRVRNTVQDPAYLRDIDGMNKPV
compound,measurement,setting,value
CC(C)(NC(=O)C1=C(O)[C@@H]2Oc3c(O)ccc4c3[C@@]23CCN(CC2CC2)[C@H](C4)[C@]3(O)C1)c1nc(-c2ccccc2)no1 [naldemedine],Ki,[1],1.4 ± 0.24 nM
same,EC50,[2],> 10000 nM
same,EC50,[3],> 10000 nM
same,Antagonist activity (nmol L^-1) / κ,[4],0.49 ± 0.02 nmol/L
same,Antagonist activity (nmol L^-1) / δ,[5],0.22 ± 0.02 nmol/L
same,Antagonist activity (nmol L^-1) / μ,[6],0.56 ± 0.02 nmol/L
same,Ki,[7],0.34 ± 0.03 nM
same,Antagonist activity (nmol L^-1) / δ,[8],0.27 ± 0.03 nmol/L
same,Ki,[9],0.94 nM
same,EC50,[10],> 10000 nM
same,Antagonist activity (nmol L^-1) / μ,[11],0.50 ± 0.05 nmol/L
same,IC50,[12],12.2 ± 0.57 nM
same,Antagonist activity (nmol L^-1) / κ,[13],0.44 nmol/L
same,EC50,[14],> 10000 nM
same,EC50,[15],> 10000 nM
same,EC50,[16],> 10000 nM
same,Ki,[17],0.96 ± 0.06 nM
same,Ki,[18],0.43 ± 0.08 nM
